Test results: ChEMBL document CHEMBL1153852, “Steroidal lactones as inhibitors of 17beta-hydroxysteroid dehydrogenase type 5: chemical synthesis, enzyme inhibitory activity, and assessment of estrogenic and androgenic activities” (Eur J Med Chem, 2009)

What was measured:
[1] = molecular target: T1, 17-beta-hydroxysteroid dehydrogenase type 3 (Homo sapiens) (UniProt P37058); experiment: Inhibition of human 17beta-HSD3 expressed in HEK293 cells assessed as enzyme-mediated transformation of [14C]-4-androstene-3,17-dione in to [14C]-testosterone at 1 uM; format: cell-based
T1 sequence (whole entry): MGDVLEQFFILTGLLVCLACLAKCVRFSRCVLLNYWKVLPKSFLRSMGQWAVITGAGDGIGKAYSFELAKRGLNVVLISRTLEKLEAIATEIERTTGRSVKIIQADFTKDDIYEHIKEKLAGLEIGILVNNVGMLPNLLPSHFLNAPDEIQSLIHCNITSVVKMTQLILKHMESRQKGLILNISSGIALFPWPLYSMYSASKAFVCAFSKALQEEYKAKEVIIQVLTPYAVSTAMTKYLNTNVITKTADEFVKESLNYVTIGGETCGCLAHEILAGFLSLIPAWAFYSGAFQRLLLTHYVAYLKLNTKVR

[2] = molecular target: T2, Progesterone receptor (Rattus norvegicus) (UniProt Q63449); experiment: Binding affinity to rat uterus progesterone receptor at 1 uM
T2 sequence (whole entry): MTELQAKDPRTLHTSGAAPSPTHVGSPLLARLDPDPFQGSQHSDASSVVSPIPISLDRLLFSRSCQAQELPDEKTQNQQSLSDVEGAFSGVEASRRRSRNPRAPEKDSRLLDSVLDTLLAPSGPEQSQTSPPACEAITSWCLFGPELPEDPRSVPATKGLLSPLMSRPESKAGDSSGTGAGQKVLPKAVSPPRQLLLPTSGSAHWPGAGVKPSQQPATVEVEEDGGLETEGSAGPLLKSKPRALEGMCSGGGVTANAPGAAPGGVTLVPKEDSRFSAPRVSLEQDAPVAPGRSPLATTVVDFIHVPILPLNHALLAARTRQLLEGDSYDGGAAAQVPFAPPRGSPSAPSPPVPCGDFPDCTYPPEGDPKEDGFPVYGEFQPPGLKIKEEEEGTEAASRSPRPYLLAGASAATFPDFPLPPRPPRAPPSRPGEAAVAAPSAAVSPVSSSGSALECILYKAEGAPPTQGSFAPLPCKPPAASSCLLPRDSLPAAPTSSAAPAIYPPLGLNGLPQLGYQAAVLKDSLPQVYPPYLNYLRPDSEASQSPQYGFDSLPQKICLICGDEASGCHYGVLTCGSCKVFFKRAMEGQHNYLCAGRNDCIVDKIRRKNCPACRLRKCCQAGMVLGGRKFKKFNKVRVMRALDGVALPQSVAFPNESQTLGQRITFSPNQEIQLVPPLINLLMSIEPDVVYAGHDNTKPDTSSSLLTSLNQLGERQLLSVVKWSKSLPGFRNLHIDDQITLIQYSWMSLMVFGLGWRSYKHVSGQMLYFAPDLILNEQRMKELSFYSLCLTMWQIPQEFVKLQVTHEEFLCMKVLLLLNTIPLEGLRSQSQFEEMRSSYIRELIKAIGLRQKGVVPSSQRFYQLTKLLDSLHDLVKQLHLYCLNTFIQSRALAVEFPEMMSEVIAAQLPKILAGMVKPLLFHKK

[3] = molecular target: T3, Estrogen receptor (Rattus norvegicus) (UniProt P06211); experiment: Binding affinity to rat uterus estrogen receptor at 10 uM
T3 sequence (whole entry): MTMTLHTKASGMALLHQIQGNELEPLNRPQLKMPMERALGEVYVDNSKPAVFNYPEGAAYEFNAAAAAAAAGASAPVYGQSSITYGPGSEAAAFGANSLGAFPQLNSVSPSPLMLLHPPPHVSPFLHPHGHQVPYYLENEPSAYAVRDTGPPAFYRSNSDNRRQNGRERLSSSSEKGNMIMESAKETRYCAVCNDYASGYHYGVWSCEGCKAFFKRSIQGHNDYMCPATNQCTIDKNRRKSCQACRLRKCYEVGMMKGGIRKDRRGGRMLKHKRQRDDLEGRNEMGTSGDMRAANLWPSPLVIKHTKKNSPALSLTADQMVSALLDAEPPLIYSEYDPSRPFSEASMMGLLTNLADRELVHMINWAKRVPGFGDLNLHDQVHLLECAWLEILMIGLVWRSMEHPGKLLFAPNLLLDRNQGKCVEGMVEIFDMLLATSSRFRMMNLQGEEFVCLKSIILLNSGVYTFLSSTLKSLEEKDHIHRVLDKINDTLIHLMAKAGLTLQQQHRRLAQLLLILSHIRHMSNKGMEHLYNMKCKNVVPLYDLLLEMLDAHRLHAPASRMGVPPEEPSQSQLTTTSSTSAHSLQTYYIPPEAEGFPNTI

[4] = molecular target: T4, Glucocorticoid receptor (Rattus norvegicus) (UniProt P06536); experiment: Binding affinity to rat liver glucocorticoid receptor at 10 uM
T4 sequence (whole entry): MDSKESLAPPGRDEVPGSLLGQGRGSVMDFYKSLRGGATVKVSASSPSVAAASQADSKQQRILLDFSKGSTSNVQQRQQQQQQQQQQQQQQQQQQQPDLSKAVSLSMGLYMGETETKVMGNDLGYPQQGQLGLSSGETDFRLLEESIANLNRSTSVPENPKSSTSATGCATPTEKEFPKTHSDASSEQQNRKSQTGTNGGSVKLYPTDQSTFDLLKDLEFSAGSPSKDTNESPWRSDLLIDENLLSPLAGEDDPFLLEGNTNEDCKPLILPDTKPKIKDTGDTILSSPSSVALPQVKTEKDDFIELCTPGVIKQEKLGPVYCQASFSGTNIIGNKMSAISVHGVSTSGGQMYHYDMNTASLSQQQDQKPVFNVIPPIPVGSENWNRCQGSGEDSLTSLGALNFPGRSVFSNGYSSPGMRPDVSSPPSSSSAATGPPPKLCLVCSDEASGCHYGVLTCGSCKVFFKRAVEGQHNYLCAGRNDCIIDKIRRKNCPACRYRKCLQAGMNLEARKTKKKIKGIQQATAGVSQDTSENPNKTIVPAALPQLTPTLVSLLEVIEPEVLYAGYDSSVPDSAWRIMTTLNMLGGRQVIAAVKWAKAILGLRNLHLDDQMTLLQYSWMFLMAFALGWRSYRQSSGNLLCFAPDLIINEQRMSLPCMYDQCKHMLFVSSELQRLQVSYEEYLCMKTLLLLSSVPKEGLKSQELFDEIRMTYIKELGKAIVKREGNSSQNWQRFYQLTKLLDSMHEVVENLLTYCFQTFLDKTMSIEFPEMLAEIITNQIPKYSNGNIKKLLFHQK
Summary of the method: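 Rat liver glucocorticoid receptor competitive binding, reported as % binding. Bound and free steroid are separated by dextran-coated charcoal adsorption instead of protamine sulfate precipitation.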

[5] = molecular target: T2, Progesterone receptor (Rattus norvegicus); experiment: Binding affinity to rat uterus progesterone receptor at 10 uM

Row | Activity [3] [%] | Activity [4] [%] | Activity [5] [%] | Compound | inhibition [1] [%] | Activity [2] [%]
1 |  |  |  | CC1(C)CC[C@@]2(CC[C@H]3[C@@H]4CCc5ccccc5[C@H]4CC[C@@]32C)OC1=O | 64 | 5
2 | 80 | 24 | 35 | CC1(C)CC[C@@]2(CC[C@H]3[C@@H]4CCc5cc(O)ccc5[C@H]4CC[C@@]32C)OC1=O |  | 
